In one data set the target is T1, hTopIB (Homo sapiens, UniProt P11387).
T1 sequence (P11387 1-765): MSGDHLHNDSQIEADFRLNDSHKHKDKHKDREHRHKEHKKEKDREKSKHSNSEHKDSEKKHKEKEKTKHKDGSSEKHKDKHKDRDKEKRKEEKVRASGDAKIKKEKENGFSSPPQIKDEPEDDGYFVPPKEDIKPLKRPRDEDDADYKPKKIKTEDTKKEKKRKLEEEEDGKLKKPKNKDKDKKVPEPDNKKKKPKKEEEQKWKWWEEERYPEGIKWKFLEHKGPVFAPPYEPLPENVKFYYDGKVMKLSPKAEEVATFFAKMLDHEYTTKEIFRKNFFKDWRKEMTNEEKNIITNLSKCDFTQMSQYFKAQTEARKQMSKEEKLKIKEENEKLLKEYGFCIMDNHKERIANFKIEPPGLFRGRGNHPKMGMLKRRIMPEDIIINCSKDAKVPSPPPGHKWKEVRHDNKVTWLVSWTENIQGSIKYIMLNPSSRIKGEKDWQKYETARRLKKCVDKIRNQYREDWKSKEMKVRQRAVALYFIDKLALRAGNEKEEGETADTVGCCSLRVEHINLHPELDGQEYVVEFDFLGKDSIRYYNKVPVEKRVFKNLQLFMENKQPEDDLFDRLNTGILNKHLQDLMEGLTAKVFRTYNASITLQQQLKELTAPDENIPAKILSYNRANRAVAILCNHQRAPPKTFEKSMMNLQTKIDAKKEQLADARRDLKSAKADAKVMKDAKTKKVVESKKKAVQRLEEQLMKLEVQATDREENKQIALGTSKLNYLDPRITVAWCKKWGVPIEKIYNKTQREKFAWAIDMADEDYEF
Conditions: read-out: hTopIB EC50; relaxation activity; ref Carballeira et al., 2012; cited from earlier work.

The test system of data set [1] is human colon adenocarcinoma grade II cell line (HT29). Put plainly: Cytotoxicity to HT29 cells. The data set is classed as cell-based. The note with it: HT-29, read-out: IC50 HT29.
Another data set has as its target PfFabG (Plasmodium falciparum, UniProt Q8I2S7). Put plainly: biochemical.
Another data set concerns P. falciparum K1. Put plainly: Toxicity to P. falciparum K1 strain. The data set is classed as cell-based, Plasmodium falciparum.
Data set [2] concerns BALB/c murine macrophages. The note with it: read-out: Murine macrophages BALB/c IC50; ref Carballeira et al., 2012; cited from earlier work.
The subject of data set [3] is human SH-SY5Y neuroblastoma cells. Put plainly: LDH release in SH-SY5Y cells. The data set is classed as cell-based. Conditions: 40 μM, 48h, in words.
In data set [4] the test system is human SH-SY5Y neuroblastoma cell line. Put plainly: Cytotoxicity to SH-SY5Y neuroblastoma cells. The data set is classed as cell-based. Conditions: 120 h, read-out: IC50 SH-SY5Y neuroblastoma cell line. The essentials:
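Human SH-SY5Y neuroblastoma cells were first differentiated with 15 μM all-trans retinoic acid for 5 d. Test compound was then added to the culture medium, and activity was read by sulforhodamine B (SRB) assay.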

Data set [5] deals with Mycobacterium tuberculosis H37Rv. The note with it: ref Morbidoni et al., 2006; cited from earlier work.
The subject of another data set is LdTopIB. Conditions: read-out: LdTopIB EC50; relaxation activity; ref Carballeira et al., 2012; cited from earlier work.
For the next data set, the system named is M. smegmatis mc^2 155. The note with it: ref Morbidoni et al., 2006; cited from earlier work.
The target of another data set is T2, PfFabI (Plasmodium falciparum, UniProt Q9BH77).
T2 sequence (Q9BH77 22-432): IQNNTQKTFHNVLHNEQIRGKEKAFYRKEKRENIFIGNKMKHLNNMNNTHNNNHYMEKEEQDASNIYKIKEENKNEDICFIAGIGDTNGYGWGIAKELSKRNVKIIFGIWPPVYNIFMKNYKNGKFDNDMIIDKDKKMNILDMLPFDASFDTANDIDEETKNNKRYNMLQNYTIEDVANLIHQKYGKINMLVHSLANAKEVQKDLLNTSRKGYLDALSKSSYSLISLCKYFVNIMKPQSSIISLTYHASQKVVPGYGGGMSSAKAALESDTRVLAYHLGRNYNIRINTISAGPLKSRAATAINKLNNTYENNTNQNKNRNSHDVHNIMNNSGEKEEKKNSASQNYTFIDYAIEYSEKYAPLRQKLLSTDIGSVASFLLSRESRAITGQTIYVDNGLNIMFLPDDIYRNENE
As to the kind of experiment: Inhibition of PfFabI. The data set is classed as biochemical.

For another data set, the system named is housefly. The note with it: in words, ref de Renobales et al., 1986; cited from earlier work.
Data set [6] concerns InhA, the enoyl-ACP reductase. Conditions: in words; ref Morbidoni et al., 2006; cited from earlier work.
In data set [7] the test system is mouse leukaemic monocyte macrophage cell line (RAW 264.7). As to the kind of experiment: Cytotoxicity to RAW 264.7 cells. The data set is classed as cell-based. The note with it: RAW264.7, read-out: IC50 RAW 264.7.
Data set [8] deals with L. donovani promastigotes. The note with it: read-out: IC50 L. donovani promastigotes; ref Carballeira et al., 2012; cited from earlier work.
The next data set relates to caspase-3. As to the kind of experiment: Caspase-3 activation in SH-SY5Y cells. The data set is classed as cell-based, human. Conditions: 40 μM, 48h, in words.
A further data set concerns the target T3, PfFabZ (Plasmodium falciparum, UniProt Q965D7).
T3 sequence (Q965D7 19-230): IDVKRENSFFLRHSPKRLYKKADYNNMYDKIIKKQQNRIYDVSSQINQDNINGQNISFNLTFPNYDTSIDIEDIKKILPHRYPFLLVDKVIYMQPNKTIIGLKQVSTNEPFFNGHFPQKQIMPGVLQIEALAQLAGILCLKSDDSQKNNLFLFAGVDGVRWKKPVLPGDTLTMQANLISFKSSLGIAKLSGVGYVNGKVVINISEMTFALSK
As to the kind of experiment: Inhibition of PfFabZ. The data set is classed as biochemical.

Structures are written as SMILES. Converted amounts (≈) assume the structure as drawn. Read-outs that look alike come from different tables or passages of the source.

Regarding `CCCCCCCCCCCCCCCC#CC(=O)O` [2-ODA, 2-octadecynoic acid], the values for the EC50 at hTopIB and with LdTopIB were 34.8 ± 2.3 µM and 5.3 ± 0.7 µM, respectively. Further, the IC50 is 101.1 ± 0.9 µM in data set [1]; 2900 nM at PfFabG; 20 µM with P. falciparum K1 (Plasmodium falciparum, K1, read-out: IC50 P. falciparum K1, Carballeira and Tasdemir, unpublished data); 21.7 µM in the data set on P. falciparum K1 (read-out: IC50 P. falciparum K1, Carballeira and Tasdemir, unpublished data); over 100 µM in data set [2]; 26 ± 2 µM in data set [4]. The IC50 at PfFabI is 1100 nM; in data set [7], 45.5 ± 3.4 µM; in [8], 11 µM; against PfFabZ, 1000 nM. Further, the LDH release entry in [3] is listed as “significant LDH release”. For the same molecule, the “MIC against Mycobacterium tuberculosis H37Rv” value in data set [5] was 20 to 25 µM. Besides, the “MIC against M. smegmatis mc^2 155” value in the data set on M. smegmatis mc^2 155 was 4 µM (≈ 1.12 µg/mL). The “In vivo incorporation of [1-14C]acetate into fatty acids and hydrocarbons” value in the data set on housefly was “inhibited”. Moreover, in [6], the “Inhibition of InhA” value is “able to inhibit”. Moreover, the Caspase-3 activation entry in the data set on caspase-3 is on record as “did not produce any significant caspase-3 activation”.

By EC50 is commonly meant the concentration needed to bring the measured effect to its halfway point.
